Experimental findings from ChEMBL document CHEMBL1122586, “Cytochrome P-455 nm complex formation in the metabolism of phenylalkylamines. 8. Stereoselectivity in metabolic intermediary complex formation with a series of chiral 2-substituted 1-phenyl-2-aminoethanes” (J Med Chem, 1984) are described below.

Data set [1] can be described thus: Compound was tested for the maximal velocity of metabolic intermediary complex formation. It counts as ADME. Summed up: (§1)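 Liver microsomes from male Sprague-Dawley rats (200–240 g) pretreated with phenobarbital ip (three daily injections of 80, then 40 mg/kg on day 4), isolated by gel filtration. Incubation at 25 °C, 1 mg/mL protein, 50 mM potassium phosphate pH 7.5, 10 mM MgCl2, with substrate. Started by NADPH. ΔA455–490 per μmol P-450 versus time read by difference spectroscopy. Vmax(obsd) and Km(app) come from linear plots over a defined substrate range.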

Data set [2] can be described thus: Apparent Michaelis-Menten constant (Km (app)) for the metabolic intermediary complex formation was reported. It counts as ADME. Particulars: read-out: Km app. Summed up: as §1

For orientation: Km means the concentration of substrate that gives half-maximal velocity. For the compound `CCC[C@H](N)Cc1ccccc1.Cl`, in data set [1], the Vmax is listed as 9.1. Moreover, the Michaelis constant (Km) in data set [2] is 32 µM.

Turning to `CCCC[C@H](N)Cc1ccccc1.Cl`, the Vmax in data set [1] was determined as 10.5. The Km in data set [2] was 21 µM.

Take `CCC[C@@H](N)Cc1ccccc1.Cl`: the Vmax in data set [1] is on record as 5.1. In addition, the Km in data set [2] is 28 µM.

`C[C@@H](N)Cc1ccccc1.Cl`: the Vmax in data set [1] was ~ 1.5. Further, in data set [2], the Km was approximately 270 µM.

As for `CCCC[C@@H](N)Cc1ccccc1.Cl`, the Vmax in data set [1] was determined as 5.7. Besides, the Km in data set [2] came out at 16 µM.

With `C[C@H](N)Cc1ccccc1.Cl`, the Vmax in data set [1] is ~ 1.6. Further, in data set [2], the Km is approximately 280 µM.

`CCC(N)Cc1ccccc1.Cl` (stereo unspecified): the Vmax in data set [1] was 4. Besides, the Km in data set [2] stood at 30 µM.

`CC[C@@H](N)Cc1ccccc1.Cl`: in data set [1], the Vmax worked out at 3.2. Also, the Km in data set [2] turned out to be 23 µM.
